Compound activity deposited in PubChem by Sanford-Burnham Center for Chemical Genomics.
SENP8 block-1: human SENP8 protease inhibitors, primary screen, biochemical, fluorescence, Nedd8 protein substrate, uHTS. Sentrin-specific protease 8 (Homo sapiens), Q96LD8. recombinant SENP8. inhibition, % at 20 µM. 0.64% of 360,000 active. AID 602440, 2012; in the data active means inhibition mostly above about 40%, no sharp cut-off; inactive means mostly below about 27%
SENP6 block: SENP6 protease inhibitors, primary screen, biochemical, luminescence, uHTS; 1.8% of 330,000 active; inhibition, % at 10 µM; Recombinant SENP6 catalytic domain, aminoluciferin luminescence;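 active means inhibition above about 50% at the single tested dose, limit read from the data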;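 further: plate controls were DMSO wells with enzyme for no effect and DMSO wells lacking enzyme for full effect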
Target sequence (Q9GZR1 628-1112 limits assumed): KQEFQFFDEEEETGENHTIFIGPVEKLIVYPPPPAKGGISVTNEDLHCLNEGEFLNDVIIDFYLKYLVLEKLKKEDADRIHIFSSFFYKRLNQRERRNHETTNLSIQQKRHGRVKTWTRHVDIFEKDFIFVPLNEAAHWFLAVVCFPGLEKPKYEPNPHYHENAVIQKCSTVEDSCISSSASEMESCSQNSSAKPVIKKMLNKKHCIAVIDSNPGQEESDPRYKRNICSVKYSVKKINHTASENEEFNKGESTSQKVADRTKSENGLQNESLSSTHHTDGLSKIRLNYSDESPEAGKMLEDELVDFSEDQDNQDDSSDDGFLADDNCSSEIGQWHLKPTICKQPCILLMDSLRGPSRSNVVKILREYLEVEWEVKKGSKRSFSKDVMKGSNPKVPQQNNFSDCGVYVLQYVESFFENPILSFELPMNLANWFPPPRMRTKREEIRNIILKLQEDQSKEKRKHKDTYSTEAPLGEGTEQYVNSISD
SENP1 FRET inh: human SENP1 catalytic domain inhibitors, primary screen, biochemical, FRET, uHTS. Sentrin-specific protease 1 (Homo sapiens), Q9P0U3. recombinant SENP1 catalytic domain, CyPet-SUMO1-YPet FRET cleavage. inhibition, % at 10 µM. 0.21% of 360,000 active. AID 624204, 2012;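 active means inhibition at least 30% at 10 µM, raw YFP signal under a set limit, fluorescence ratio 0.5 to 1.5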;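 further: 0% = enzyme with DMSO and 100% = no enzyme wells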
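Test system: recombinant human SENP1 catalytic domain, His6-tagged / Medium: pH 8 Tris buffer with EDTA, NaCl, BME, BSA, NP40, catalase / Also added: SUMO1 FRET substrate flanked by Cypet and Ypet, 25 nM / Times: 50 min reaction at room temperature / Signal: FRET, CFP and YFP emission / Control set: no-enzyme low control and enzyme-plus-DMSO high control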
SENP7 inh: SENP7 protease inhibitors, primary screen, biochemical, luminescence, uHTS; 1.5% of 330,000 active; inhibition, % at 5 µM; Sentrin-specific protease 7 (Homo sapiens), Q9BQF6; recombinant SENP7, Z-RLRGG-aminoluciferin luminescence, 40 min; AID 434973, 2010;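 active means inhibition above about 50% at the single test dose, limit read from the data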;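 further: plate controls were DMSO with enzyme for no effect and no enzyme buffer wells for full effect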
SENP8 block-2: SENP8 protease inhibitors, primary screen, biochemical, luminescence. 1.2% of 330,000 active. inhibition, % at 10 µM. purified SENP8, Z-RLRGG-aminoluciferin cleavage; in the data active means inhibition above about 50%
SENP8 inh conf: human SENP8 protease inhibitors, confirmation, biochemical, Nedd8 protein substrate, single concentration | shares compounds with SENP8 block-1 | purified SENP8, Nedd8-AMC/pro-Nedd8 cleavage fluorescence, 30 min | inhibition, % at 25 µM | 15% of 1,400 active; in the data active means inhibition mostly above about 39%, no sharp cut-off; inactive means mostly below about 34%
* = called active by the depositor; . = no result given. This is a sample that favours compounds with a hit; in the whole collection about 2.5% have one here.

SMILES | SENP8 block-1 | SENP6 block | SENP1 FRET inh | SENP7 inh | SENP8 block-2 | SENP8 inh conf
Cc1cccc(CCNC(=O)C2CCN(S(=O)(=O)c3ccccc3)CC2)c1 | 20 | -14 | 2 | -1 | 0 | .
COc1ccc(O)cc1 | 48* | -1 | 3 | -2 | 7 | 6
O=C(O)c1ccccc1/C=N/NC(=O)C1CCCCC1 | 6 | 11 | 3 | -1 | 0 | .
C[N+](C)(C)C[C@H](O)CC(=O)[O-] | 45* | -8 | -1 | -3 | 2 | 14
COCCCNC(=O)c1ccc2c(c1)OCO2 | 45* | 1 | 2 | 5 | -2 | 12
O=C(Cc1cc(=O)[nH][nH]1)N/N=C/c1c(F)cccc1Cl | 18 | 9 | -1 | 3 | 2 | .
O=C(O)c1ncsc1-c1ccccc1 | 43* | -12 | 1 | -3 | -3 | 23
Cc1ccc(C(=O)Nc2nnc(COCCO)s2)cc1 | 33 | . | 1 | . | . | .
CCOC(=O)c1sc(C)c2c(=O)n(CC(=O)c3ccc(Br)cc3)nnc12 | 40* | -9 | 0 | 4 | -6 | 18
CCn1c(NCc2ccc(N(C)C)cc2)nc2ccccc21 | 34 | -6 | -4 | 0 | -6 | .
O=C(CCCCCNC(=O)N1CCn2c1nc1ccccc12)N[C@@H](Cc1ccccc1)C(=O)O | 47* | 2 | 2 | 2 | 4 | 12
CC1CCN(C(=O)COC(=O)/C=C/c2ccco2)CC1 | 13 | -24 | 0 | -7 | -20 | .
CC(=O)N/N=C(\C)C1COc2ccccc2O1 (centres undefined) | 41* | -3 | 1 | 5 | 5 | 6
CN(C)c1ccc(NC(=S)c2ccc3ccccc3n2)cc1 | 42* | 5 | 22 | -14 | -12 | 18
CCOC(=O)C1=C(C)NC(=O)NC1c1ccc(OCCO)c(OC)c1 (centres undefined) | 40* | -6 | 1 | -6 | -8 | 3
Cc1noc(NS(=O)(=O)c2ccc(NC(=O)CCC3CCCC3)cc2)c1C | 43* | -8 | 3 | -5 | -13 | -8
CCOC(=O)C1CCCN(C(=O)c2cc(C)oc2C)CC1 (centres undefined) | 17 | . | 5 | . | . | .
Cc1nc(N)nc(Nc2ccc(C#N)cc2)c1Br | 0 | 3 | 1 | 2 | 0 | .
Cc1cc(C)n2cc(COc3ccc4ccccc4c3)nc2n1 | -416 | -2 | 0 | 0 | -13 | .
CCOC(=O)/C(=N/Nc1ccccc1)N1CCCc2ccccc21 | 43* | -9 | 1 | 1 | 0 | 18
Cc1cc(C)cc(OCC(=O)N(C)CC(=O)Nc2ccc(N3CCOCC3)cc2)c1 | 5 | 14 | 3 | -4 | 6 | .
CC1CN(N=Cc2ccc([N+](=O)[O-])o2)C(=N)O1 (centres undefined) | 48* | . | -2 | . | . | 29
COc1ccc([C@H]2CC(=O)C[C@@H](CCn3cc(Cc4ccccc4)nn3)O2)cc1 | 19 | . | 2 | . | . | .
Cc1cc(C(=O)N/N=C/c2cccnc2)c(C)o1 | 41* | -8 | 0 | 6 | 1 | 12
C=CCn1c(C)cc(C(=O)CSc2nnc(NC(C)C)s2)c1C | 44* | 11 | 2 | 4 | 2 | 7
SMILES | SENP8 block-1 | SENP6 block | SENP1 FRET inh | SENP7 inh | SENP8 block-2 | SENP8 inh conf
C[C@@H]1CN([C@H](C)CO)S(=O)(=O)c2ccc(Br)cc2O[C@@H]1CN(C)C(=O)NC1CCCC1 | 0 | . | -1 | . | . | .
COc1ccc(-c2cc(C(=O)Nc3ccc(C)c(C)c3)no2)cc1 | 2 | -3 | 1 | 6 | 0 | .
C=Cn1ccnc1CC(O)c1ccc(OC)cc1 (centres undefined) | 44* | -17 | 0 | 8 | -8 | -6
Cc1cc(NC(=O)CSc2nnc(C3COc4ccccc4O3)n2N)no1 (centres undefined) | 43* | -13 | 3 | 13 | -1 | 9
Cc1c(Br)cccc1NC(=O)C1(C)CCN1CCc1ccccc1 (centres undefined) | 24 | . | 1 | . | . | .
COc1ccc(-c2cc(=O)c3cc(C)ccc3[nH]2)cc1 | -134 | 32 | -2 | 15 | 19 | .
O=C(O)CCc1ccc(-c2ccc(Br)cc2)n1NC(=O)c1ccc([N+](=O)[O-])cc1 | 44* | -10 | 2 | 5 | 0 | 25
COc1ccccc1CNC(=O)C(CCSC)NC(=O)c1cccc(S(=O)(=O)N2CCOCC2)c1 (centres undefined) | 5 | -5 | 0 | -5 | -8 | .
O=S(=O)(c1ccccc1C(F)(F)F)N1C=CC(C(F)(F)F)=NCC1 | 41* | . | 0 | . | . | 8
O=c1cc(-c2ccc([N+](=O)[O-])cc2)c2cc3c(cc2[nH]1)OCCO3 | 42* | 0 | 3 | -9 | 0 | 16
COc1cc2c(cc1OC)C(=O)N(C)CC2 | 42* | 3 | 2 | 5 | -1 | 3
O=C(/C=C/c1ccc2c(c1)OCO2)Nc1nc(-c2ccc(F)cc2F)cs1 | . | 5 | . | 9 | -2 | .
Cc1cccc(C)c1NC(=O)c1ccc([N+](=O)[O-])s1 | 29* | 42 | -2 | -7 | 1 | 10
COc1ccc(-c2cn3nc(C)c(C)nc3n2)cc1OC | -164 | 1 | -21 | 4 | 1 | .
COc1ccc(NC(=O)Nc2cccc3c2O[C@H](CN(C)C(=O)Nc2ccc(OC)cc2)[C@@H](C)CN([C@H](C)CO)C3=O)cc1 | 9 | -9 | 1 | -2 | 4 | .
COc1ccc(N=C2S/C(=C\c3ccc(C)s3)C(=O)N2CC(C)C)cc1 | 44* | 3 | 3 | -1 | -6 | 16
O=[N+]([O-])c1nn(-c2ccc3c(c2)OCCO3)n(O)c1=NCCCO | 21 | 4 | -1 | 4 | 1 | .
Cc1ccc(C(=O)NCC(=O)OCC(=O)N2CCCc3ccccc32)cc1 | 55* | -15 | 0 | 2 | 3 | -3
COc1ccc(-c2nc(C#N)c(NCc3ccc(C)cc3)o2)cc1OC | -473 | -24 | 0 | 0 | -3 | .
COc1ccc(CNC(=O)Nc2cc(C)cc(C)c2)cc1 | 43* | 1 | 2 | -4 | -11 | 1
O=c1cc(-c2ccc(O)cc2)oc2cc(O)c([C@@H]3O[C@H](CO)[C@@H](O)[C@H](O)[C@H]3O)c(O)c12 | 45* | -20 | 1 | 6 | -2 | 10
O=C(O)C(Cc1ccccc1)N1Cc2ccccc2C1=O (centres undefined) | 19 | -6 | 0 | -6 | -2 | .
O=c1[nH]cnc2c1ccn2C1OC(CO)C(O)C1O (centres undefined) | 41* | . | 0 | . | . | 9
CC(C)(C)NS(=O)(=O)c1ccc(Oc2ncc(C(F)(F)F)cc2Cl)cc1 | 40* | 3 | 2 | 2 | 4 | 20
